Experimental data taken from ChEMBL document CHEMBL1146638, “Chemical basis for the biological activity of imexon and related cyanoaziridines” (J Med Chem, 2004).
Several values for one entry are separate records, joined by “and”; a condition that tells them apart may be missing. Equal entries are not always repeated.

Assays:
L1210 [1] = assay: Cytotoxicity against sensitive L1210 murine leukemia cells by MTT assay; format: functional, cell-based, Mus musculus
How it was run: (§1)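 Murine L1210 leukemia cells, drug-sensitive and multidrug-resistant (MDR) sublines, tested in culture. Viability read by MTT assay. Values reported as IC50 in µM.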

L1210 [2] = assay: Cytotoxicity against multidrug resistant (MDR) L1210 murine leukemia cells by MTT assay; format: functional, cell-based, Mus musculus; how it was run: as §1
RPMI-8226 = assay: Cytotoxicity against sensitive human myeloma 8226/S cells by MTT assay

SMILES: N#CC1CN1C(=O)Nc1ccccc1 (stereo not drawn)
- IC50 (L1210 [1]; l1210): 38.4 µM
- IC50 (L1210 [2]; l1210): 41.2 µM

SMILES: CNC(=O)N1CC1C1=NC(C(=O)O)CS1 (stereo not drawn)
- IC50 (L1210 [1]; Mus musculus, L1210): > 500 µM
- IC50 (L1210 [2]; Mus musculus, L1210): > 500 µM

SMILES: C[N+](C)(C)C(CSCC(C#N)NC(=O)Nc1ccccc1)C(=O)[O-] (stereo not drawn)
- IC50 (RPMI-8226): 44.9 µM
- IC50 (L1210 [1]; Mus musculus, L1210): 73.9 µM
- IC50 (L1210 [2]; Mus musculus, L1210): > 500 µM

SMILES: O=C(O)C1CSC(C2CN2)=N1 (stereo not drawn)
- IC50 (L1210 [1]; Mus musculus, L1210): > 500 µM
- IC50 (L1210 [2]; Mus musculus, L1210): > 500 µM

SMILES: CC(=O)NC(CSCC1NC(=O)NC1=O)C(=O)O (stereo not drawn)
- IC50 (RPMI-8226): 56.3 µM
- IC50 (L1210 [1]; Mus musculus, L1210): 73.7 µM
- IC50 (L1210 [2]; Mus musculus, L1210): 116 µM

SMILES: NC(=O)N1CC1C1=NC(C(=O)O)CS1 (stereo not drawn)
- IC50 (L1210 [1]; Mus musculus, L1210): > 500 µM
- IC50 (L1210 [2]; Mus musculus, L1210): > 500 µM

SMILES: N#CC1CN1C(N)=O (stereo not drawn)
- IC50 (RPMI-8226): > 500 µM
- IC50 (L1210 [1]; Mus musculus, L1210): > 500 µM
- IC50 (L1210 [2]; Mus musculus, L1210): > 500 µM

SMILES: N#CC1CN1 (stereo not drawn)
- IC50 (L1210 [1]; Mus musculus, L1210): > 500 µM
- IC50 (L1210 [2]; Mus musculus, L1210): > 500 µM

SMILES: CNC(=O)N1CC1C#N (stereo not drawn)
- IC50 (RPMI-8226): 15.5 µM
- IC50 (L1210 [1]; Mus musculus, L1210): 25.1 µM
- IC50 (L1210 [2]; Mus musculus, L1210): 36.7 µM

SMILES: O=C(Nc1ccccc1)N1CC1
- IC50 (L1210 [2]; l1210): 5.8 µM and 28.4 µM
